Source: ChEMBL document CHEMBL4406880, “Design, synthesis, and bioactivity of dihydropyrimidine derivatives as kinesin spindle protein inhibitors” (Bioorg Med Chem, 2019)

How the values were obtained:
Format in all cases: functional
NCI-H322M = experiment: Growth inhibition of human NCI-H322M cells assessed as growth percentage at 10 uM incubated for 48 hrs by sulforhodamine B assay relative to control; settings: read-out: Activity
Summary of the method: (§1)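 NCI-60 one-dose screen. Cells in RPMI 1640 with 5% FBS and 2 mM L-glutamine, seeded at 5,000–40,000 cells/well according to doubling time, and preincubated overnight at 37 °C, 5% CO2. A time-zero plate was TCA-fixed at drug addition. Compound from DMSO stock, final 10 µM, 48 h; DMSO vehicle controls. Fixation with TCA, 10% final (16% for suspension cells). SRB stain, Tris solubilization, A515. Result given as % growth versus untreated cells.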

EKVX = experiment: Growth inhibition of human EKVX cells assessed as growth percentage at 10 uM incubated for 48 hrs by sulforhodamine B assay relative to control; settings: read-out: Activity
Summary of the method: (§2)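 NCI-60 one-dose screen: cells in RPMI 1640 with 5% FBS and 2 mM L-glutamine, plated at 5,000–40,000 cells/well and preincubated 24 h at 37 °C, 5% CO2. Compound is added from a DMSO stock to a final 10 µM and incubated 48 h. Cells are TCA-fixed and stained with sulforhodamine B, read at 515 nm. Output is % growth versus untreated control, with a time-zero plate.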

SF-539 = experiment: Growth inhibition of human SF539 cells assessed as growth percentage at 10 uM incubated for 48 hrs by sulforhodamine B assay relative to control; settings: SF-539, 48 h, read-out: Activity
Summary of the method: (§3)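 NCI-60 single-dose screen. Cells were grown in RPMI 1640 with 5% FBS and 2 mM L-glutamine and plated at 5,000–40,000 cells/well. After an overnight preincubation at 37 °C in 5% CO2, compound was added at a final 10 µM from a DMSO stock, with DMSO/PBS controls. After 48 h, cells were TCA-fixed and stained with 0.4% SRB, and absorbance was read at 515 nm. Growth is given as a percentage of untreated control.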

SK-OV-3 = experiment: Growth inhibition of human SKOV3 cells assessed as growth percentage at 10 uM incubated for 48 hrs by sulforhodamine B assay relative to control; settings: SK-OV-3, 48 h, read-out: Activity; summary of the method: as §3
NCI-H460 = experiment: Growth inhibition of human NCI-H460 cells assessed as growth percentage at 10 uM incubated for 48 hrs by sulforhodamine B assay relative to control; settings: NCI-H460, 48 h, read-out: Activity; summary of the method: as §1
NCI-H226 = experiment: Growth inhibition of human NCI-H226 cells assessed as growth percentage at 10 uM incubated for 48 hrs by sulforhodamine B assay relative to control; settings: NCI-H226, 48 h, read-out: Activity; summary of the method: as §1
BT-549 = experiment: Growth inhibition of human BT549 cells assessed as growth percentage at 10 uM incubated for 48 hrs by sulforhodamine B assay relative to control; settings: BT-549, 48 h, read-out: Activity; summary of the method: as §2
MDA-MB-435 = experiment: Growth inhibition of human MDA-MB-435 cells assessed as growth percentage at 10 uM incubated for 48 hrs by sulforhodamine B assay relative to control; settings: MDA-MB-435, 48 h, read-out: Activity; summary of the method: as §1
MCF7 = experiment: Growth inhibition of human MCF7 cells assessed as growth percentage at 10 uM incubated for 48 hrs by sulforhodamine B assay relative to control; settings: MCF7, 48 h, read-out: Activity; summary of the method: as §1
MDA-MB-468 = experiment: Growth inhibition of human MDA-MB-468 cells assessed as growth percentage at 10 uM incubated for 48 hrs by sulforhodamine B assay relative to control; settings: MDA-MB-468, 48 h, read-out: Activity; summary of the method: as §1
ACHN = experiment: Growth inhibition of human ACHN cells assessed as growth percentage at 10 uM incubated for 48 hrs by sulforhodamine B assay relative to control; settings: read-out: Activity; summary of the method: as §2
SR = experiment: Growth inhibition of human SR cells assessed as growth percentage at 10 uM incubated for 48 hrs by sulforhodamine B assay relative to control; settings: read-out: Activity; summary of the method: as §3
Hs-578T = experiment: Growth inhibition of human Hs 578T cells assessed as growth percentage at 10 uM incubated for 48 hrs by sulforhodamine B assay relative to control; settings: read-out: Activity; summary of the method: as §1
SNB-75 = experiment: Growth inhibition of human SNB75 cells assessed as growth percentage at 10 uM incubated for 48 hrs by sulforhodamine B assay relative to control; settings: SNB-75, 48 h, read-out: Activity; summary of the method: as §3
MOLT-4 = experiment: Growth inhibition of human MOLT4 cells assessed as growth percentage at 10 uM incubated for 48 hrs by sulforhodamine B assay relative to control; settings: MOLT-4, 48 h, read-out: Activity; summary of the method: as §1
786-0 = experiment: Growth inhibition of human 786-0 cells assessed as growth percentage at 10 uM incubated for 48 hrs by sulforhodamine B assay relative to control; settings: 786-0, 48 h, read-out: Activity; summary of the method: as §2
NCI-H522 = experiment: Growth inhibition of human NCI-H522 cells assessed as growth percentage at 10 uM incubated for 48 hrs by sulforhodamine B assay relative to control; settings: NCI-H522, 48 h, read-out: Activity; summary of the method: as §1
T47D = experiment: Growth inhibition of human T47D cells assessed as growth percentage at 10 uM incubated for 48 hrs by sulforhodamine B assay relative to control; settings: read-out: Activity; summary of the method: as §3
IGROV-1 = experiment: Growth inhibition of human IGROV1 cells assessed as growth percentage at 10 uM incubated for 48 hrs by sulforhodamine B assay relative to control; settings: IGROV-1, 48 h, read-out: Activity; summary of the method: as §1
PC-3 = experiment: Growth inhibition of human PC3 cells assessed as growth percentage at 10 uM incubated for 48 hrs by sulforhodamine B assay relative to control; settings: PC-3, 48 h, read-out: Activity; summary of the method: as §3
UO-31 = experiment: Growth inhibition of human UO31 cells assessed as growth percentage at 10 uM incubated for 48 hrs by sulforhodamine B assay relative to control; settings: UO-31, 48 h, read-out: Activity; summary of the method: as §3
TK-10 = experiment: Growth inhibition of human TK10 cells assessed as growth percentage at 10 uM incubated for 48 hrs by sulforhodamine B assay relative to control; settings: TK-10, 48 h, read-out: Activity; summary of the method: as §3
SNB-19 = experiment: Growth inhibition of human SNB19 cells assessed as growth percentage at 10 uM incubated for 48 hrs by sulforhodamine B assay relative to control; settings: SNB-19, 48 h, read-out: Activity; summary of the method: as §3
HOP-62 = experiment: Growth inhibition of human HOP62 cells assessed as growth percentage at 10 uM incubated for 48 hrs by sulforhodamine B assay relative to control; settings: HOP-62, 48 h, read-out: Activity; summary of the method: as §1
M14 = experiment: Growth inhibition of human M14 cells assessed as growth percentage at 10 uM incubated for 48 hrs by sulforhodamine B assay relative to control; settings: M14, 48 h, read-out: Activity; summary of the method: as §1
RPMI-8226 = experiment: Growth inhibition of human RPMI8226 cells assessed as growth percentage at 10 uM incubated for 48 hrs by sulforhodamine B assay relative to control; settings: RPMI-8226, 48 h, read-out: Activity; summary of the method: as §3
CCRF-CEM = experiment: Growth inhibition of human CCRF-CEM cells assessed as growth percentage at 10 uM incubated for 48 hrs by sulforhodamine B assay relative to control; settings: read-out: Activity; summary of the method: as §2

Structure (SMILES)	growth at 10 µM (NCI-H322M)	growth at 10 µM (EKVX)	growth at 10 µM (SF-539)	growth at 10 µM (SK-OV-3)	growth at 10 µM (NCI-H460)	growth at 10 µM (NCI-H226)	growth at 10 µM (BT-549)	growth at 10 µM (MDA-MB-435)	growth at 10 µM (MCF7)	growth at 10 µM (MDA-MB-468)	growth at 10 µM (ACHN)	growth at 10 µM (SR)	growth at 10 µM (Hs-578T)	growth at 10 µM (SNB-75)	growth at 10 µM (MOLT-4)	growth at 10 µM (786-0)	growth at 10 µM (NCI-H522)	growth at 10 µM (T47D)	growth at 10 µM (IGROV-1)	growth at 10 µM (PC-3)	other results
O=C1C2=C(NC(=S)NC2c2ccc3c(c2)OCO3)c2ccccc21 (racemic)	106%	102%	105%	103%	111%	92.6%	101%	107%	96.8%	108%	106%	107%	96.8%	81%	104%	108%	91.5%	99%	104%	96.3%	growth at 10 µM (UO-31): 77%; growth at 10 µM (TK-10): 102%; growth at 10 µM (SNB-19): 100%; growth at 10 µM (HOP-62): 104%; growth at 10 µM (M14): 110%; growth at 10 µM (RPMI-8226): 103%; growth at 10 µM (CCRF-CEM): 108%
COCCOC(=O)C1=C(C)NC(=O)NC1c1ccc2c(c1)OCO2 (racemic)	107%	99.1%	101%	98.8%	105%	98%	106%	101%	96.8%	106%	107%	105%	103%	89.6%	101%	102%	91.8%	98.4%	103%	98.8%	growth at 10 µM (UO-31): 87.3%; growth at 10 µM (TK-10): 100%; growth at 10 µM (SNB-19): 95.6%; growth at 10 µM (HOP-62): 108%; growth at 10 µM (M14): 104%; growth at 10 µM (RPMI-8226): 101%; growth at 10 µM (CCRF-CEM): 99%
CC(=O)N1C(=S)NC(C)=C(C(=O)OCC(C)C)C1c1ccc2c(c1)OCO2 (racemic)	102%	99.8%	101%	100%	105%	94.6%	86.1%	95.5%	104%	94.9%	105%	80%	89.2%	92.2%	95.1%	95.1%	74.9%	66.7%	112%	81.2%	growth at 10 µM (UO-31): 91.8%; growth at 10 µM (TK-10): 95.4%; growth at 10 µM (SNB-19): 97.9%; growth at 10 µM (HOP-62): 91.9%; growth at 10 µM (M14): 96.4%; growth at 10 µM (RPMI-8226): 54.8%
CC(=O)N1C(=S)NC(C)=C(C(=O)OC(C)C)C1c1ccc2c(c1)OCO2 (racemic)	99.5%	99.7%	98.2%	104%	110%	94.8%	99.3%	102%	97.2%	104%	106%	89.6%	98%	97.2%	95.2%	102%	78%	70.4%	106%	87.2%	growth at 10 µM (UO-31): 91.3%; growth at 10 µM (TK-10): 103%; growth at 10 µM (SNB-19): 98.1%; growth at 10 µM (HOP-62): 88.5%; growth at 10 µM (M14): 96.8%; growth at 10 µM (RPMI-8226): 73.9%; growth at 10 µM (CCRF-CEM): 81.5%
